Experimental data from ChEMBL document CHEMBL4613272, “Anti-HIV-Active Nucleoside Triphosphate Prodrugs” (J Med Chem, 2020).

Tests used:
[1] = Half life in pH 7.3 phosphate buffered saline by HPLC analysis; assay type: physicochemical
In short: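 Prodrug from 50 mM DMSO-d6 stock diluted to 1.9 mM with water/DMSO-d6. Reaction started by adding phosphate buffer (50 mM stock, pH 7.3). Products followed by analytical RP18 HPLC with TBAA or TEAA buffer/acetonitrile gradient.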

[2] = Prodrug conversion in pH 7.3 phosphate buffered saline assessed as pig liver esterase-mediated gamma-(C16-ACB)-d4TTP formation by HPLC analysis; assay type: ADME, Sus scrofa; conditions: in vitro
In short: (§1)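 Prodrug diluted from 50 mM DMSO stock through a 6.0 mM intermediate into DMSO/50 mM PBS pH 7.3. Started with pig liver esterase (3 mg/mL solution in PBS) and shaken at 37 °C, 800 rpm. Aliquots quenched in MeOH at intervals, filtered, stored in liquid nitrogen and analysed by RP18 HPLC.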

[3] = Prodrug conversion in pH 7.3 phosphate buffered saline assessed as pig liver esterase-mediated d4TTP formation by HPLC analysis; assay type: ADME, Sus scrofa; conditions: in vitro; in short: as §1
[4] = Prodrug conversion in pH 7.3 phosphate buffered saline assessed as pig liver esterase-mediated d4TMP formation by HPLC analysis; assay type: ADME, Sus scrofa; conditions: in vitro; in short: as §1
[5] = Half life in pH 7.3 phosphate buffered saline in presence of pig liver esterase by HPLC analysis; assay type: ADME, Sus scrofa; in short: as §1
[6] = Half life in human CEM/0 cell extracts by HPLC analysis; assay type: ADME, CCRF-CEM
In short: (§2)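 Cell extract prepared from CEM cells grown in RPMI-1640-based medium to ~3·10^6 cells/mL. Cells washed twice in cold PBS, resuspended at 10^8 cells/mL, sonicated, cleared at 10,000 rpm and stored at -80 °C. Prodrug at 6.0 mM hydrolysis solution in DMSO-d6 mixed with water and extract at 37 °C over time. Samples iced, sonicated and centrifuged; supernatant analysed by RP18 HPLC. t1/2 calculated as for chemical hydrolysis.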

[7] = Prodrug conversion in human CEM/0 cell extracts assessed as gamma-(C16-ACB)-d4TTP formation by HPLC analysis; assay type: ADME; conditions: ccrf-cem; in short: as §2
[8] = Prodrug conversion in human CEM/0 cell extracts assessed as d4TDP formation by HPLC analysis; assay type: ADME; conditions: ccrf-cem; in short: as §2
[9] = Prodrug conversion in human CEM/0 cell extracts assessed as d4TTP formation by HPLC analysis; assay type: ADME; conditions: ccrf-cem; in short: as §2
[10] = Prodrug conversion in human CEM/0 cell extracts assessed as d4TMP formation by HPLC analysis; assay type: ADME; conditions: ccrf-cem; in short: as §2
[11] = Cytotoxicity against human CEM cells assessed as reduction in cell proliferation; assay type: cell-based; conditions: CEM cells (CCRF-CEM)
In short: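 CC50 is the compound concentration inhibiting CEM CD4+ T-cell proliferation by 50%. Mean ± SD of n=2-3 independent experiments.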

[12] = Selectivity index, ratio of CC50 for human CEM cells to EC50 for HIV1 HE infected in human CEM/0 cells; conditions: CEM cells (CC50) and HIV1 HE infected CEM/0 cells (EC50)
[13] = test system: Human immunodeficiency virus 2; experiment: Antiviral activity against HIV2 ROD infected in thymidine kinase-deficient human CEM cells assessed as inhibition of virus-induced giant cell formation measured after 4 to 5 days by microscopic analysis; conditions: Human immunodeficiency virus 2, ISOLATE ROD, CCRF-CEM
[14] = Prodrug conversion in human CEM/0 cell extracts assessed as gamma-(C6-ACB)-d4TTP formation by HPLC analysis; assay type: ADME; conditions: ccrf-cem; in short: as §2
[15] = test system: Human immunodeficiency virus 1; experiment: Antiviral activity against HIV1 HE infected in human CEM/0 cells assessed as inhibition of virus-induced giant cell formation measured after 4 to 5 days by microscopic analysis; conditions: Human immunodeficiency virus 1, HE, CCRF-CEM
[16] = test system: Human immunodeficiency virus 2; experiment: Antiviral activity against HIV2 ROD infected in human CEM/0 cells assessed as inhibition of virus-induced giant cell formation measured after 4 to 5 days by microscopic analysis; conditions: Human immunodeficiency virus 2, ISOLATE ROD, CCRF-CEM
[17] = Cytotoxicity against mouse eEND.2 cells assessed as reduction in cell viability by WST-1 assay; assay type: cell-based; conditions: read-out: LD50 (the source's name)

Structure (SMILES)	half-life [1]	Drug metabolism [2]	Drug metabolism [3]	Drug metabolism [4]	half-life [5]	half-life [6]	Drug metabolism [7]	Drug metabolism [8]	Drug metabolism [9]	Drug metabolism [10]	CC50 [11]	selectivity ratio [12]	EC50 [13]	Drug metabolism [14]	EC50 [15]	EC50 [16]	CC50 [17]
CCCCCCCCCCCCCCCCOC(=O)Oc1ccc(COP(=O)(OCc2ccc(OC(=O)CC)cc2)OP(=O)(O)OP(=O)(O)OC[C@@H]2C=C[C@H](n3cc(C)c(=O)[nH]c3=O)O2)cc1.N.N (stereo partly drawn)	83 h	Metabolite_Detected	Metabolite_Detected	Metabolite_Notdetected	4.7 h	1.9 h	Metabolite_Detected	Metabolite_Detected	Metabolite_Notdetected	Metabolite_Detected	34 µM	1260	0.11 µM				
CCCCCCCCCCCC(=O)Oc1ccc(COP(=O)(OCc2ccc(OC(=O)OCCCCCC)cc2)OP(=O)(O)OP(=O)(O)OC[C@@H]2C=C[C@H](n3cc(C)c(=O)[nH]c3=O)O2)cc1.N.N (stereo partly drawn)	95 h		Metabolite_Detected			2.5 h					41 µM	137	0.21 µM	Metabolite_Detected	0.3 µM	0.07 µM	
OCc1ccc(O)cc1 [PARAHYDROXYBENZYL ALCOHOL]																	50000 µM
